Results published in ChEMBL document CHEMBL5338714, “Design, synthesis and biological evaluation of biphenyl-benzamides as potent FtsZ inhibitors” (Eur J Med Chem, 2022).
Values after ≈ are worked out from the molar mass of the structure shown. Active and inactive are the calls of the source. The calls are words filed in the database; no cut-off is given here.

Assays:
[1] = Clearance in ICR mouse at 1 mg/kg, iv measured for 0.08 to 24 hrs by LC-MS/MS analysis; assay type: ADME, organism-based; conditions: in vivo, time 0.08-24 hrs
Summary of the method: (§1)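 Male ICR mice, single intravenous dose formulated in 5% DMSO, 4% ethanol, 5% Cremophor EL, 86% water. Blood sampled at 5, 15, 30 min, 1, 2, 4, 8 and 24 h; plasma stored at -20 °C. Compound quantified by LC-MS/MS, with parameters from non-compartmental analysis.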

[2] = AUC (0 to infinity) in ICR mouse at 5 mg/kg, po measured for 0.25 to 24 hrs by LC-MS/MS analysis; assay type: ADME, organism-based; design: time upper 24 hrs, time lower 0.25 hrs, dose 5 mg/kg, route po; conditions: in vivo
Summary of the method: (§2)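 Male ICR mice dosed orally with a solution of 5% DMSO, 4% ethanol, 5% Cremophor EL and 86% water. Blood collected at 15, 30 min, 1, 2, 4, 6, 8 and 24 h; plasma stored at -20 °C. Plasma levels measured by LC-MS/MS; parameters by non-compartmental analysis, with bioavailability relative to the 1 mg/kg iv dose.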

[3] = Metabolic stability in mouse liver microsomes assessed as compound remaining preincubated for 5 mins followed by NADPH addition measured after 5 mins by LC/MS analysis; assay type: ADME, Microsome; conditions: time 10 min, read-out: Stability
Summary of the method: (§3)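 Liver microsomes (final protein 0.75 mg/mL) with compound in 100 mM phosphate buffer pH 7.4, preincubated 5 min at 37 °C. Reaction started with NADPH regeneration system, stopped at 5, 15, 30 and 45 min with acetonitrile containing internal standard. Percent remaining measured by LC/MS, with ketanserin as reference; variation given as RSD of area ratio.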

[4] = Metabolic stability in rat liver microsomes assessed as intrinsic clearance preincubated for 5 mins followed by NADPH addition measured upto 45 mins by LC/MS analysis; assay type: ADME, Microsome; conditions: time < 50 min, read-out: CLH
Summary of the method: (§4)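 Liver microsomes at 0.75 mg/mL final protein, with test article and NADPH regeneration system (6 mM) in 100 mM phosphate buffer, pH 7.4. Preincubated 5 min at 37 °C, then started with NADPH. Quenched with acetonitrile containing internal standard at 5, 15, 30 and 45 min, centrifuged, and percent remaining measured by LC/MS. Ketanserin served as reference.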

[5] = Metabolic stability in mouse liver microsomes assessed as compound remaining preincubated for 5 mins followed by NADPH addition measured after 30 mins by LC/MS analysis; assay type: ADME, Microsome; conditions: time 35 min, read-out: Stability; summary of the method: as §3
Bacillus subtilis [6] = assay: Antibacterial activity against Bacillus subtilis 618 assessed as bacterial growth inhibition incubated for 18 hrs by CLSI based broth microdilution method; assay type: functional
Summary of the method: (§5)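 CLSI broth microdilution. Log-phase bacteria in Mueller Hinton broth added to 2-fold serial dilutions spanning 128 to 0.25 or 2 to 0.004 µg/mL. Incubated aerobically for 18 h at 37 °C, then OD600 read. MIC is the lowest concentration giving ≥90% growth inhibition; three independent assays.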

[7] = Metabolic stability in human liver microsomes assessed as compound remaining preincubated for 5 mins followed by NADPH addition measured after 15 mins by LC/MS analysis; assay type: ADME, Microsome; conditions: time 20 min, read-out: Stability; summary of the method: as §3
[8] = molecular target: T1, Cell division protein FtsZ (Staphylococcus aureus) (UniProt P0A031); assay: Inhibition of recombinant Staphylococcus aureus FtsZ assessed as FtsZ polymerization at 10 ug/ml preincubated for 10 mins followed by GTP addition measured after 20 mins by TEM analysis; conditions: dose 10.0 µg/ml, time 30.0 min
T1 sequence (whole entry): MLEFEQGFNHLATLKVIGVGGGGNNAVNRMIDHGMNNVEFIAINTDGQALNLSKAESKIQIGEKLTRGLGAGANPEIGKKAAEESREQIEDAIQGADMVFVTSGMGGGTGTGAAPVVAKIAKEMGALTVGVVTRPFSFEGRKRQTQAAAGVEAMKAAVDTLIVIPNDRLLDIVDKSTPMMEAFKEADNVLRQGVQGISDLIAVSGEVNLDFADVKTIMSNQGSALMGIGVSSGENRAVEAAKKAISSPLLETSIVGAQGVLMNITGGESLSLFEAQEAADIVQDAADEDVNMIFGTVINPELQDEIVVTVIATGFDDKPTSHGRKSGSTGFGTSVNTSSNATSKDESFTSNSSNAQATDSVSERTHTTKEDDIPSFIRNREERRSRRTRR
Summary of the method: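 Recombinant S. aureus FtsZ (12 µM) preincubated 10 min at room temperature with compound in DMSO, in 50 mM Hepes-KOH pH 6.8. KCl 50 mM, MgCl2 5 mM and GTP 1 mM then added, 20 min at 37 °C. Samples placed on glow-discharged carbon grids, stained with 1% phosphotungstic acid, imaged by TEM.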

[9] = Metabolic stability in human liver microsomes assessed as compound remaining preincubated for 5 mins followed by NADPH addition measured after 30 mins by LC/MS analysis; assay type: ADME, Microsome; conditions: time 35 min, read-out: Stability; summary of the method: as §3
Staphylococcus aureus [10] = assay: Selectivity ratio of MBC for Staphylococcus aureus ATCC25923 to MIC for Staphylococcus aureus ATCC25923; assay type: functional
Summary of the method: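 After 24 h of broth microdilution, 5 µL from clear wells plated on LB agar and incubated aerobically for 24 h at 37 °C. MBC is the lowest concentration with no colonies. Ratio is MBC over MIC, with ≤4 taken as bactericidal and >4 as bacteriostatic.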

[11] = Metabolic stability in rat liver microsomes assessed as half life preincubated for 5 mins followed by NADPH addition measured upto 45 mins by LC/MS analysis; assay type: ADME, Microsome; conditions: time < 50 min; summary of the method: as §4
[12] = molecular target: T1, Cell division protein FtsZ (Staphylococcus aureus); assay: Inhibition of recombinant Staphylococcus aureus FtsZ-mediated GTPase activity preincubated for 10 mins followed by GTP addition measured after 30 mins by absorbance based assay; conditions: dose <= 35.0 µg/ml, time 40.0 min
Summary of the method: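 S. aureus FtsZ (6 µM) preincubated 10 min at room temperature with a range of compound concentrations in 50 mM Hepes-KOH. KCl 300 mM, MgCl2 5 mM and GTP 1 mM then added, 30 min at 37 °C. Reaction quenched with Cytophos reagent for 10 min; released phosphate read at 620 nm.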

[13] = AUC (0 to t) in ICR mouse at 1 mg/kg, iv measured for 0.08 to 24 hrs by LC-MS/MS analysis; assay type: ADME, organism-based; design: time 0.08-24 hrs, dose 1 mg/kg, route iv; conditions: in vivo; summary of the method: as §1
Staphylococcus aureus [14] = assay: Antibacterial activity against methicillin-resistant Staphylococcus aureus shhsE1 assessed as bacterial growth inhibition incubated for 18 hrs by CLSI based broth microdilution method; assay type: functional
Summary of the method: (§6)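 Broth microdilution to CLSI guidelines. Log-phase bacteria grown in Mueller Hinton broth, diluted, then exposed to 2-fold serial dilutions of compound (128 to 0.25 µg/mL or 2 to 0.004 µg/mL). Incubated aerobically 18 h at 37 °C. Growth read as OD600. MIC = lowest concentration giving ≥90% growth inhibition. Three independent assays.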

[15] = Half life in ICR mouse at 5 mg/kg, po measured for 0.25 to 24 hrs by LC-MS/MS analysis; assay type: ADME, organism-based; conditions: in vivo, time 0.25-24 hrs; summary of the method: as §2
[16] = Metabolic stability in mouse liver microsomes assessed as compound remaining preincubated for 5 mins followed by NADPH addition measured after 45 mins by LC/MS analysis; assay type: ADME, Microsome; conditions: time 50 min, read-out: Stability; summary of the method: as §3
Bacillus subtilis [17] = assay: Antibacterial activity against Bacillus subtilis ATCC9372 assessed as bacterial growth inhibition incubated for 18 hrs by CLSI based broth microdilution method; assay type: functional; summary of the method: as §5
Klebsiella pneumoniae = assay: Antibacterial activity against Klebsiella pneumoniae 14578 assessed as bacterial growth inhibition incubated for 18 hrs by CLSI based broth microdilution method; assay type: functional; summary of the method: as §6

Cc1cc(Cl)ccc1-c1cccc(COc2ccc(F)c(C(N)=O)c2F)c1
CL [1]: 94.713 mL/min/kg
AUC(0-inf) [2]: 559 ng·h/mL
remaining at 5 min [3]: 53.1%
CLint scaled [4]: 183 mL/min/kg
remaining at 0.5 h [5]: 1.74%
MIC (Bacillus subtilis [6]): 0.008 µg/mL (≈ 0.0206 µM)
remaining at 0.25 h [7]: 86.2%
inhibition [8]: Active
remaining at 0.5 h [9]: 83.4%
Selectivity ratio (Staphylococcus aureus [10]): 2
half-life [11]: 0.226 h
inhibition [12]: Active
AUC(0-t) [13]: 178 ng·h/mL
MIC (Staphylococcus aureus [14]): 0.125 µg/mL (≈ 0.322 µM)
half-life [15]: 2.26 h
remaining at 0.75 h [16]: 0.46%
MIC (Bacillus subtilis [17]): 0.016 µg/mL (≈ 0.0413 µM)
MIC (Klebsiella pneumoniae): > 128 µg/mL
